In ChEMBL document CHEMBL1132942, “Quinolones: novel probes in antifilarial chemotheraphy” (2000) one finds Reduction data, which are given here for 14 compounds.

The test system of test [1] is Acanthocheilonema viteae. Description: (§1) Tested in vivo for Acanthocheilonema viteae at 200 mg/kg X 5 days(perorally). Format: functional. The following applies: route oral. In short, it runs like this: (§2)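 A. viteae transmitted to male M. coucha (6 weeks old) via vector tick Ornithodorus moubata. Test agents given orally at 200 mg/kg daily for five consecutive days. Micro- and macrofilaricidal activity assessed per earlier-described methods.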

The nature of test [2]: Tested in vivo for sterilization of female worms. The test is classed as functional, Acanthocheilonema viteae. Also noted: concentration or dose not given beside the values.
Test [3] relates to Acanthocheilonema viteae. Described as §1. Format: functional. To be noted: route oral. In short, it runs like this:
as §2
This is another data set of the same source.

Each structure is given as a SMILES string.

Consider `CCN(CC)C(=O)N1CCN(C)CC1.O=C(O)CC(O)(CC(=O)O)C(=O)O` [DIETHYLCARBAMAZINE CITRATE], for which the Reduction with Acanthocheilonema viteae [1] was 90%; in test [2], 0%; in the test on Acanthocheilonema viteae [3], 0%.
For `CCCCCCCCNC(=O)c1cnc2ccc(F)cc2c1O`, the Reduction in the test with Acanthocheilonema viteae [1] is on record as 48%; in test [2] it was 0%; in the test with Acanthocheilonema viteae [3], 0%.
As to `O=C(NC1CCCCC1)c1cnc2ccccc2c1O`, the results for the Reduction in the test on Acanthocheilonema viteae [1] and in the test with Acanthocheilonema viteae [3] were 90% and 100%, respectively.
Take `CCN(CC)CCCC(C)NC(=O)c1cnc2cc(Cl)c(F)cc2c1O` (stereo unspecified): the Reduction in the test on Acanthocheilonema viteae [1] came to 60%; in test [2], 0%; with Acanthocheilonema viteae [3] it was 0%.
For `CCCCCCCCNC(=O)c1cnc2ccc([N+](=O)[O-])cc2c1O`, the Reduction in the test with Acanthocheilonema viteae [1] is on record as 40%; in test [2] it was 100%; in the test on Acanthocheilonema viteae [3] it was 38%.
Regarding `Cc1cccc2c(O)c(C(=O)NC3CCCCC3)cnc12`, the Reduction in the test with Acanthocheilonema viteae [1] is 54%; in test [2], 0%; with Acanthocheilonema viteae [3], 0%.
Turning to `CCCCCCCCNC(=O)c1cnc2ccc(Cl)cc2c1O`, the Reduction in the test with Acanthocheilonema viteae [1] was found to be 30%; in test [2], 0%; in the test with Acanthocheilonema viteae [3], 50%.
The corresponding values for `O=C(NC1CCCCC1)c1cnc2ccc([N+](=O)[O-])cc2c1O` are 54%, 0% and 0%.
The corresponding values for `O=C(NC1CCCCC1)c1cnc2ccc(F)cc2c1O` are 50%, 36% and 31%.
Turning to `O=C(NC1CCCCC1)c1cnc2cc([N+](=O)[O-])ccc2c1O`, the Reduction in the test on Acanthocheilonema viteae [1] was determined as 24%; in test [2], 0%; in the test on Acanthocheilonema viteae [3], 80%.
`CCCCCCCCNC(=O)c1cnc2c(C)cccc2c1O`: the Reduction with Acanthocheilonema viteae [1] worked out at 17%; in test [2], 0%; with Acanthocheilonema viteae [3], 0%.
In the case of `CCN(CC)CCCC(C)NC(=O)c1cnc2ccc([N+](=O)[O-])cc2c1O` (stereo unspecified), the figures for the Reduction (in the test on Acanthocheilonema viteae [1]; in test [2]; in the test on Acanthocheilonema viteae [3]) were 54%, 0% and 0%, respectively.
`CCCCCCCCNC(=O)c1cnc2ccccc2c1O`: the Reduction with Acanthocheilonema viteae [1] is 25%; in test [2], 0%; with Acanthocheilonema viteae [3] it was 0%.
`CCCCCCCCNC(=O)c1cnc2c(F)cccc2c1O`: the Reduction was determined as 37% in the test on Acanthocheilonema viteae [1], 25% in test [2] and 47% in the test on Acanthocheilonema viteae [3].
